According to ChEMBL document CHEMBL3272005 (J Med Chem, 1978):

What was measured:
[1] = Plasma concentration in ventricular arrthymia patient at 1.4 mg/min, iv administered for 36 hrs measured after 30 hrs; format: ADME, organism-based; settings: human
Salmonella typhimurium [2] = assay: Genotoxicity in Salmonella typhimurium TA-1538 after 2 days by Ames test in presence of C57BL/6J mouse liver S9 fraction relative to control; format: toxicity, organism-based; settings: salmonella enterica subsp. enterica serovar typhimurium, s9, 48 h
Salmonella typhimurium [3] = assay: Genotoxicity in Salmonella typhimurium TA-1538 after 2 days by Ames test relative to control; format: toxicity, organism-based; settings: salmonella enterica subsp. enterica serovar typhimurium, 48 h
Method in brief: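 Compounds were tested at 1, 10, 100 and 500 μg, added in Me2SO to top agar. His+ revertant colonies were counted after 2 days at 37 °C and compared with Me2SO-only plates.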

[4] = Drug level in po dosed human urine treated with lidocaine; format: ADME, organism-based; settings: in vivo
Method in brief: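 Analysed by chemical-ionization MS stable isotope dilution, with deuterated N-hydroxy analogues as internal standards. Samples were measured before and after TiCl3 reduction. Released 2,6-dimethylaniline was followed by m/e 122/124 ratios and by GC-CIMS selected ion monitoring. Values are given as % of dose.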

[5] = Drug level in ventricular arrthymia patient urine treated with lidocaine at 1.4 mg/min, iv administered for 36 hrs measured after 30 hrs measured after 30 hrs; format: ADME, organism-based; settings: human, in vivo
Method in brief: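 Aliquots were analysed immediately after collection by CIMS stable isotope dilution with deuterated analogues as internal standards. Analysis was run before and after TiCl3 reduction of the urine.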

Mus musculus = species on record: Mus musculus; assay: Carcinogenic activity in Swiss albino mouse; format: toxicity, organism-based; settings: in vivo

Row | concentration at 30 h [1] [ng/mL] | Drug excretion [4] | Drug excretion [5] | Structure (SMILES) | Activity (Salmonella typhimurium [2]) | Activity (Salmonella typhimurium [3]) | Activity (Mus musculus)
1 | 680 | metabolite_detected | metabolite_detected | CCNCC(=O)Nc1c(C)cccc1C | Non-toxic | Non-toxic | –
2 | – | – | – | Cc1cccc(C)c1N | Non-toxic | Non-toxic | –
3 | – | – | – | CCN(CC)CC(=O)N(O)c1c(C)cccc1C | Non-toxic | Non-toxic | Non-toxic
4 | – | – | – | CCNCC(=O)N(O)c1c(C)cccc1C | Non-toxic | Non-toxic | Non-toxic
5 | – | metabolite_detected | metabolite_detected | [2H]C([2H])(C)N(CC)CC(=O)Nc1c(C)cccc1C | – | – | –
6 | – | metabolite_detected | metabolite_detected | [2H]C([2H])(NCC)C(=O)Nc1c(C)cccc1C | – | – | –
7 | – | – | – | [2H]C([2H])(C)N(CC(=O)N(O)c1c(C)cccc1C)C([2H])([2H])C | – | – | Non-toxic
8 | – | metabolite_detected | metabolite_detected | Cc1cccc(C)c1NO | Non-toxic | Non-toxic | Non-toxic
9 | – | – | – | [2H]C([2H])([2H])CNCC(=O)N(O)c1c(C)cccc1C | – | – | Non-toxic
10 | – | – | – | Cc1cccc(C)c1N(O)C(=O)CCl | – | – | Non-toxic
11 | 3100 | metabolite_detected | metabolite_detected | CCN(CC)CC(=O)Nc1c(C)cccc1C [LIDOCAINE] | – | – | –
